Measurements published in paper PMC4593394 (ACS chemical biology, 2015).

Assays:
20S proteasome = 20S proteasome (Homo sapiens, UniProt P20618+P28074); experiment: 20S proteasome chymotrypsin-like activity; format: biochemical; details: 1.2 nM 20S proteasome, Suc-LLVY-AMC
In short: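 Kit-supplied 20S proteasome (1.2 nM final) was preincubated with test compound (eight-point, 3-fold serial dilutions) in kit reaction buffer at 37 °C for 10 min. Then 50 μM Suc-LLVY-AMC was added, followed by 1 h at 37 °C. AMC fluorescence was read at ex 380/em 440 nm. IC50 was taken from a semi-log plot of relative fluorescence versus concentration.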

ClpX = ClpX (Escherichia coli, UniProt P0A6H1); experiment: ClpX ATPase assay; format: biochemical, bacterial
Chain of ClpX (P0A6H1 whole entry): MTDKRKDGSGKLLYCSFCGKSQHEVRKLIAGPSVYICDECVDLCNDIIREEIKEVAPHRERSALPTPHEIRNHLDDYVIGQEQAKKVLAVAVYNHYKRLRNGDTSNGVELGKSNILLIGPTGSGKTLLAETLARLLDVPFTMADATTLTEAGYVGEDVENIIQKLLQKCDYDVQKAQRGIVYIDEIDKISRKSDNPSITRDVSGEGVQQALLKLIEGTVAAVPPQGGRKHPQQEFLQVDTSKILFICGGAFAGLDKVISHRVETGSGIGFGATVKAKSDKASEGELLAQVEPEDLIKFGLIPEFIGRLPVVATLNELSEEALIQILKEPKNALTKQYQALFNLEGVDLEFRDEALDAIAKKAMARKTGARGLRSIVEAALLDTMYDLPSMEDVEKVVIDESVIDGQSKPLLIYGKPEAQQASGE

p97–C522A = p97–C522A (Homo sapiens, UniProt P55072, C522A); experiment: ATPase assay, p97 C522A variant; format: biochemical
Chain of p97–C522A (P55072 whole entry C522A): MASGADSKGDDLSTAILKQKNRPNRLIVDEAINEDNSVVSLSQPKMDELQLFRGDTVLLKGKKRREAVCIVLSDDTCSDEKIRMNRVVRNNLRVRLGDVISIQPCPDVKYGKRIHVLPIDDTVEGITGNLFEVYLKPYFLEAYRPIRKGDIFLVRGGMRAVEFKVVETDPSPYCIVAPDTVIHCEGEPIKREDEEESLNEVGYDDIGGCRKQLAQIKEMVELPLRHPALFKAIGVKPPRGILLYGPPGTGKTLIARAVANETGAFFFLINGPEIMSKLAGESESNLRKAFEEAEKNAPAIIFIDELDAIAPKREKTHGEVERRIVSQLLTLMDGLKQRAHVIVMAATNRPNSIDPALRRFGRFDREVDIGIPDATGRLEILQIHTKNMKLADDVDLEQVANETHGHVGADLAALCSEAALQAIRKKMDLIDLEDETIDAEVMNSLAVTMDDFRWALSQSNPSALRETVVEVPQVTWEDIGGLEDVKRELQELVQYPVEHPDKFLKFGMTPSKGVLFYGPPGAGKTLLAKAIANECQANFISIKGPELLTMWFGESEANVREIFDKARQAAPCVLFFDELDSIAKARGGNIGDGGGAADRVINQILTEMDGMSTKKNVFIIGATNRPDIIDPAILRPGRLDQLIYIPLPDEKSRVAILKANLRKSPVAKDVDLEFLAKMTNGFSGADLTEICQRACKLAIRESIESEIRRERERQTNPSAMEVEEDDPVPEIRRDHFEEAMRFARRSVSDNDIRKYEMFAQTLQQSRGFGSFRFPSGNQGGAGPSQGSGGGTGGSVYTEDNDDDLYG
In short: (§1)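 His-tagged p97 variants were expressed from pET14b in E. coli BL21(DE3) and purified on Talon resin; C522A and C209A were also run on Superose 6. Enzyme (100 nM) was in 50 mM Tris pH 7.4, 150 mM KCl, 10 mM MgCl2, 1 mM DTT. Compound (0.0004–100 μM, 12 points, DMSO) was preincubated 10 min at 21 °C. 100 μM ATP was added at 21 °C. IC50 came from % inhibition versus log concentration.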

p97–C209A = p97–C209A (Homo sapiens, UniProt P55072, C209A); experiment: ATPase assay, p97 C209A variant; format: biochemical
Chain of p97–C209A (P55072 whole entry C209A): as the sequence (P55072 whole entry C522A) above, with C209A, A522C counted along it
In short: as §1

[1] = tested on: Ub^G76VGFP in HEK293 cells; experiment: Ub^G76VGFP reporter level, Western blot; format: cell-based; details: anti-GFP Western blot
p97–Cys0 = p97–Cys0 (Homo sapiens, UniProt P55072, C105V/C174V/C184V/C209A/C415V/C522A/C535V/C572V/C691V/C695V/C69V/C77V); experiment: ATPase assay, cysteine-less p97 variant; format: biochemical
Chain of p97–Cys0 (P55072 whole entry C69V/C77V/C105V/C174V/C184V/C209A/C415V/C522A/C535V/C572V/C691V/C695V): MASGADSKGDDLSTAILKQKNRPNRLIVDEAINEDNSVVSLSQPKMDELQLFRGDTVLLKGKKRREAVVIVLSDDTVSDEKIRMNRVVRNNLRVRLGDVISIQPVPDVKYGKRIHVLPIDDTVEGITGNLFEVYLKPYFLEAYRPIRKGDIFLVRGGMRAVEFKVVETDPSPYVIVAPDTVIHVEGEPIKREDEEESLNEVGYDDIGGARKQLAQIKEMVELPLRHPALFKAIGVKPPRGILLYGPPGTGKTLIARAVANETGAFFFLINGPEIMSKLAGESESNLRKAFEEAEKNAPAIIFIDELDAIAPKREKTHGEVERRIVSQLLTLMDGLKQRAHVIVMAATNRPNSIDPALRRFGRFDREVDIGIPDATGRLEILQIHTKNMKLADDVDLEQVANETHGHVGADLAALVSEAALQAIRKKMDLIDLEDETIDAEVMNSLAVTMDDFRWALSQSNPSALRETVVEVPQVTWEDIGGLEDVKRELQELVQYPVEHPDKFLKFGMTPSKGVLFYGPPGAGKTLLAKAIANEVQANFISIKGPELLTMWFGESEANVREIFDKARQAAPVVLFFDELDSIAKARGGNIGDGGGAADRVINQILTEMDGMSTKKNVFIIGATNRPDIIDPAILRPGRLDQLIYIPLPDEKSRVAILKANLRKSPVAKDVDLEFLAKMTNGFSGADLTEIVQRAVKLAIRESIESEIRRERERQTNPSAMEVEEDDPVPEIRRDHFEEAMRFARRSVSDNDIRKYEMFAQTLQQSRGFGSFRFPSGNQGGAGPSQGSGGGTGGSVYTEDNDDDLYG
In short: as §1

wt p97 = wt p97 (Homo sapiens, UniProt P55072); experiment: p97 ATPase assay; format: biochemical
Chain of wt p97 (P55072 whole entry): as the sequence (P55072 whole entry C522A) above, with A522C counted along it
In short: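 Test compound in DMSO (0.0004–100 μM) preincubated 10 min at 21 °C, then 100 μM ATP added at 21 °C. IC50 fitted from % inhibition versus log concentration. Screen: 100 μM pure compounds, EDTA positive control.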

[2] = target: N-ethylmaleimide sensitive factor (NSF) (Cricetulus griseus, UniProt P18708); experiment: NSF ATPase assay; format: biochemical, Chinese hamster (Cricetulus griseus)
Chain of N-ethylmaleimide sensitive factor (NSF) (P18708 whole entry): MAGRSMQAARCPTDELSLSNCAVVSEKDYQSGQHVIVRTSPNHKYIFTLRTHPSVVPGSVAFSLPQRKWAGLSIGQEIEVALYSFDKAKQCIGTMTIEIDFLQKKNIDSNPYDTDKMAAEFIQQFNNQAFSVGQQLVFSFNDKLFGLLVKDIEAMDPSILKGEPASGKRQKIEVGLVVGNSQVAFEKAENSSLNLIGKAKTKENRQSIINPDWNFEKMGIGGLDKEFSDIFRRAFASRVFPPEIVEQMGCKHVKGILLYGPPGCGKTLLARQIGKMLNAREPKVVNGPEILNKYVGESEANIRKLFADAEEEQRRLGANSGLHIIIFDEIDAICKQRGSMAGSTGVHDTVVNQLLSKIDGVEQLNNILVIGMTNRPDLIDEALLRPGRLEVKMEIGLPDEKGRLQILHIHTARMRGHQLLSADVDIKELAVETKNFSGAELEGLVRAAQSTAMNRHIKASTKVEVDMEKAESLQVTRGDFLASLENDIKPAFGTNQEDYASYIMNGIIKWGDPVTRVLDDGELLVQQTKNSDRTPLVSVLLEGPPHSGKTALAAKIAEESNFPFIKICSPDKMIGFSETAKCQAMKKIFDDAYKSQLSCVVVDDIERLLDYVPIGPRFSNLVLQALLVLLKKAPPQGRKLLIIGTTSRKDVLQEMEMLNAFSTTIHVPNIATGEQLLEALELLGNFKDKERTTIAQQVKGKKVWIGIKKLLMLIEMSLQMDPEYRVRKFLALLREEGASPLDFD
In short: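 Chinese hamster NSF was expressed in E. coli Rosetta 2(DE3), purified by Talon then Superdex 200, and used at 200 nM in 50 mM Tris pH 7.4, 150 mM KCl, 10 mM MgCl2, 1 mM DTT. Compound (0.0004–100 μM in DMSO) was preincubated 10 min at 21 °C, then 100 μM ATP was added. IC50 was fitted from % inhibition on a semi-log plot.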

XBP1s in HEK293 cells = experiment: Unfolded protein response: XBP1 splicing, Western blot; format: cell-based; details: anti-XBP1 Western blot
In short: (§2)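 HEK293 cells were treated with compound in DMEM/10% FBS for 24 h and lysed in SDS sample buffer with sonication. Lysates were run on 4–20% gradient SDS-PAGE and transferred to nitrocellulose, blocked 1 h in 5% milk, then probed with 1:1000 anti-ubiquitin, anti-XBP1s (spliced […] band) or anti-LC3 I/II (LC3-II lowest band). Secondaries were used at 1:3000 with chemiluminescent detection; lamin A or GAPDH served as loading controls.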

wild-type p97 (wt-p97) = wild-type p97 (wt-p97) (Homo sapiens, UniProt P55072); experiment: Analysis of covalent reactivity: p97 ATPase activity after dialysis; format: biochemical; details: 1 μM compound, 1 μM p97, 2 mM ATP
Chain of wild-type p97 (wt-p97) (P55072 whole entry): as the sequence (P55072 whole entry C522A) above, with A522C counted along it
In short: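 His-tagged wild-type p97 (pET14b, E. coli BL21(DE3), Talon-purified; 1 μM) was incubated with 1 μM compound in Tris/KCl/MgCl2/DTT buffer pH 7.4 at 4 °C 12 h, 21 °C 6 h or 37 °C 2 h; 1% DMSO served as control. The mixture was dialysed against buffer exchanged three times at 2-h intervals.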

GroEL = GroEL (Escherichia coli, UniProt P0A6F5); experiment: biochemical; parameters: species or system E. coli
Chain of GroEL (P0A6F5 2-548): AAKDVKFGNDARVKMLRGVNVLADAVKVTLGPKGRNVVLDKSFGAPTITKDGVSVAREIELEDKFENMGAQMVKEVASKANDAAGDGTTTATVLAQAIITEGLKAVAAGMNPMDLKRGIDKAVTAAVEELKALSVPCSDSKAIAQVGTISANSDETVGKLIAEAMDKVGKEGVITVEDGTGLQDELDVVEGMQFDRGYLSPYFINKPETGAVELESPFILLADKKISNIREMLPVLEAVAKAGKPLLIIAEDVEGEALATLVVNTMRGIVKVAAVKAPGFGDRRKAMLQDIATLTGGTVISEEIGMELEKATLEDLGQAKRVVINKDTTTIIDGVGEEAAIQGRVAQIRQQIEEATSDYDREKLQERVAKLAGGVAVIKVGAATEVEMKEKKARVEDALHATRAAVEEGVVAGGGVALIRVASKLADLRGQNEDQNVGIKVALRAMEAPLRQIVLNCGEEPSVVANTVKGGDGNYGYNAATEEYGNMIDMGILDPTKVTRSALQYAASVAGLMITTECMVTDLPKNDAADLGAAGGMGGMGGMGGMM

[3] = tested on: actin (phalloidin), vimentin, and annexin II; experiment: Immunofluorescence of structural proteins; format: cell-based; details: HEK293 cells, 4 h, concentrations used in the cellular studies
[4] = tested on: total ubiquitylated proteins in HEK293 cells; experiment: Total ubiquitylation, Western blot; format: cell-based; details: anti-ubiquitin antibody
In short: as §2

in vitro [5] = details: human
in vitro [6] = details: human; remark: listed apart in the source
in vitro [7] = details: human; remark: listed apart in the source
in vitro [8] = details: human; remark: listed apart in the source
in vitro [9] = details: human; remark: listed apart in the source
in vitro [10] = details: human; remark: listed apart in the source

| SMILES | IC50 (ClpX) [µM] | IC50 (p97–C522A) [µM] | IC50 (p97–C209A) [µM] | IC50 (p97–Cys0) [µM] | IC50 (wt p97) [µM] | IC50 [2] [µM] | IC50 (GroEL) [µM] | further results |
| --- | --- | --- | --- | --- | --- | --- | --- | --- |
| CC1=C(CO)C(=O)O[C@@H]([C@@H](C)[C@H]2CC[C@H]3[C@@H]4C[C@H]5O[C@]56[C@@H](O)C=CC(=O)[C@]6(C)[C@H]4CC[C@]23C)C1 [Compound 1, withaferin A] | > 200 | > 200 | 24.9 ± 1.91 | > 200 | 44 ± 0.21 | > 200 | > 200 | inhibition of the 20S proteasome (20S proteasome): inhibit; level of Ub^G76VGFP reporter [1]: dose-dependent, higher levels of reporter; inhibition of p97 in initial screen (wt p97; 100 μM for pure compounds, 384-well plate): moderate inhibition; effect of ATP concentration on the IC50 value (wt p97; varied ATP concentration): distinct shift in the IC50 value; increase in XBP1s (XBP1s in HEK293 cells): did show an increase; inhibition of p97 ATPase remaining after extensive dialysis (wild-type p97 (wt-p97)): slight inhibition remained; effects on structural proteins [3]: did not see effects; total ubiquitylation [4]: increased |
| CC1=C(CO)C(=O)O[C@@H]([C@@H](C)[C@H]2CC[C@H]3[C@@H]4C[C@H]5O[C@]56[C@@H](O)[C@@H](O)CC(=O)[C@]6(C)[C@H]4CC[C@]23C)C1 [Compound 14, viscosalactone B] | > 200 | > 200 | > 200 | > 200 | > 200 | > 200 | > 200 | IC50 at 48 h (in vitro [5]): > 100 µM; IC50 at 48 h (in vitro [6]): > 100 µM; IC50 at 48 h (in vitro [7]): > 100 µM; IC50 at 48 h (in vitro [8]): > 100 µM; IC50 at 48 h (in vitro [9]): > 100 µM; IC50 at 48 h (in vitro [10]): > 100 µM |
